{"source": "paper PMC8892239", "about": "(EFSA Journal, 2022)", "key": {"[1]": {"system": "bone marrow", "assay": "In vivo micronucleus assay", "parameters": "species or system rat", "conditions": "20 mg/kg bw once by oral gavage", "outline": "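Female rats were dosed twice by oral gavage, 24 h apart, with vehicle or 87.5, 175 or 350 mg/kg bw. Cyclophosphamide 20 mg/kg bw was given once by gavage as positive control. Five groups of five animals. Micronuclei and the PCE/NCE ratio were scored.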"}, "[2]": {"assay": "Residues of EQ and metabolites/TPs in cattle tissues", "format": "in vivo"}, "[3]": {"assay": "Residues of EQ and metabolites/TPs in piglet tissues", "format": "in vivo", "conditions": "piglets"}, "[4]": {"conditions": "ref Regulation (EC) No 1272/2008; cited from earlier work"}}, "data": [{"smiles": "O=P1(N(CCCl)CCCl)NCCCO1", "note": "(stereo not drawn) [Cyclophosphamide, cyclophosphamide]", "values": [{"measurement": "number of micronuclei (positive control)", "setting": "[1]", "value": "statistically significant increase"}]}, {"smiles": "CCOC1=CC(=O)C2=NC(C)(C)C=C(C)C2=C1", "note": "[Metabolite A, 6‐ethoxy‐2,2,4‐trimethyl‐quinolin‐8‐one]", "values": [{"measurement": "concentration at 42 days", "setting": "[2]; Holstein, bovine, liver, oral, 50 mg EQ/kg complete feed", "value": 121, "unit": "ng/g"}, {"measurement": "residue in muscle, highest value", "setting": "[2]; cattle, control (0 mg EQ/kg feed), 42 days, LOQs as above", "value": "˂ LOQ"}, {"measurement": "residue in muscle", "setting": "[3]; control feed (0 mg EQ/kg), 42 days, mean ± SD, LOQs as above", "value": "˂ LOQ"}, {"measurement": "residue in muscle", "setting": "[3]; feed with 50 mg EQ/kg for 42 days, LOQs 1.5 to 2 µg EQ, EQDM, metabolite A/kg, 0.5 µg EQI/kg", "value": "˂ LOQ"}]}, {"smiles": "CCOc1ccc(N)cc1", "note": "[p‐phenetidine]", "values": [{"measurement": "germ cell mutagenicity classification", "setting": "[4]", "value": "Muta. 2"}]}]}
